Measurements taken from ChEMBL document CHEMBL1137333, “Synthesis, radiosynthesis, and biological evaluation of carbon-11 labeled 2beta-carbomethoxy-3beta-(3'-((Z)-2-haloethenyl)phenyl)nortropanes: candidate radioligands for in vivo imaging of the serotonin transporter with positron emission tomography” (J Med Chem, 2006).

Columns and labels:
Cynomolgus monkey [1] = test: Uptake in anesthetized cynomolgus monkey occipital after 12.5 mins; type: ADME, organism-based, Macaca mulatta, Occipital cortex; details: rhesus monkey, in vivo
How it was run: (§1)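 Baseline microPET scan (P4 scanner) of anesthetized cynomolgus monkeys after injection of the carbon-11 labelled nortropane tracer. Two baseline studies were run per tracer. Radioactivity was followed over time in regional brain time-activity curves.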

Cynomolgus monkey [2] = test: Ratio of uptake in thalamus to cerebellum of anesthetized cynomolgus monkey after 65 mins; type: ADME, organism-based; details: in vivo
How it was run: (§2)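 Baseline microPET (Concorde P4) in anesthetized cynomolgus monkey after injection of the [11C]-labelled tracer. Regional time-activity curves were taken, and each region's uptake was divided by cerebellum uptake (low-SERT reference) at 65, 85 and 105 min postinjection.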

Cynomolgus monkey [3] = test: Uptake in anesthetized cynomolgus monkey midbrain after 105.0 mins; type: ADME, organism-based; details: in vivo, 1.75 h; how it was run: as §1
Cynomolgus monkey [4] = test: Uptake in anesthetized cynomolgus monkey frontal after 135.0 mins; type: ADME, organism-based, Frontal cortex; details: in vivo, 2.25 h; how it was run: as §1
Cynomolgus monkey [5] = test: Uptake in anesthetized cynomolgus monkey thalamus after 18.5 mins; type: ADME, organism-based; details: in vivo
How it was run: (§3)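 Baseline microPET (Concorde P4) scan in anesthetized cynomolgus monkeys after injection of the carbon-11 labeled tracer, with no chase drug. Regional brain time-activity curves were followed over the scan. Tracer radiochemical purity and specific activity were determined by analytical HPLC at the time of injection.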

Cynomolgus monkey [6] = test: Uptake in anesthetized cynomolgus monkey midbrain after 35.0 mins; type: ADME, organism-based; details: in vivo; how it was run: as §1
Cynomolgus monkey [7] = test: Uptake in anesthetized cynomolgus monkey putamen after 115.0 mins; type: ADME, organism-based; details: in vivo; how it was run: as §3
Cynomolgus monkey [8] = test: Uptake in anesthetized cynomolgus monkey occipital after 0.5 mins; type: ADME, organism-based, Occipital cortex; details: in vivo; how it was run: as §1
Cynomolgus monkey [9] = test: Uptake in anesthetized cynomolgus monkey medulla after 27.5 mins; type: ADME, organism-based, Medulla of organ; details: in vivo; how it was run: as §1
Cynomolgus monkey [10] = test: Uptake in anesthetized cynomolgus monkey medulla after 105.0 mins; type: ADME, organism-based, Medulla of organ; details: in vivo, 1.75 h; how it was run: as §1
Cynomolgus monkey [11] = test: Uptake in anesthetized cynomolgus monkey thalamus after 85.0 mins; type: ADME, organism-based; details: in vivo; how it was run: as §3
Cynomolgus monkey [12] = test: Ratio of uptake in thalamus to cerebellum of anesthetized cynomolgus monkey after 105 mins; type: ADME, organism-based; details: in vivo, 1.75 h; how it was run: as §2
Cynomolgus monkey [13] = test: Uptake in anesthetized cynomolgus monkey putamen after 2.5 mins; type: ADME, organism-based; details: in vivo; how it was run: as §3
Cynomolgus monkey [14] = test: Uptake in anesthetized cynomolgus monkey putamen after 6.5 mins; type: ADME, organism-based; details: in vivo; how it was run: as §3
Cynomolgus monkey [15] = test: Uptake in anesthetized cynomolgus monkey thalamus after 65.0 mins; type: ADME, organism-based; details: in vivo; how it was run: as §3
Cynomolgus monkey [16] = test: Uptake in anesthetized cynomolgus monkey putamen after 135.0 mins; type: ADME, organism-based; details: in vivo, 2.25 h; how it was run: as §3
Cynomolgus monkey [17] = test: Uptake in anesthetized cynomolgus monkey putamen after 35.0 mins; type: ADME, organism-based; details: in vivo; how it was run: as §3
Cynomolgus monkey [18] = test: Uptake in anesthetized cynomolgus monkey putamen after 1.5 mins; type: ADME, organism-based; details: in vivo, 0.025 h; how it was run: as §3
Cynomolgus monkey [19] = test: Uptake in anesthetized cynomolgus monkey pons after 135.0 mins; type: ADME, organism-based; details: in vivo, 2.25 h; how it was run: as §3
Cynomolgus monkey [20] = test: Uptake in anesthetized cynomolgus monkey thalamus after 125.0 mins; type: ADME, organism-based; details: in vivo; how it was run: as §3
Cynomolgus monkey [21] = test: Uptake in anesthetized cynomolgus monkey caudate after 125.0 mins; type: ADME, organism-based, Caudate nucleus; details: in vivo
How it was run: (§4)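 Baseline microPET (Concorde P4) regional brain time-activity curves in anesthetized cynomolgus monkey following injection of the [11C]-labelled tracer, with radioactivity followed over the scan.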

Cynomolgus monkey [22] = test: Uptake in anesthetized cynomolgus monkey frontal after 3.5 mins; type: ADME, organism-based, Frontal cortex; details: in vivo; how it was run: as §1
Cynomolgus monkey [23] = test: Uptake in anesthetized cynomolgus monkey midbrain after 95.0 mins; type: ADME, organism-based; details: in vivo; how it was run: as §1
Cynomolgus monkey [24] = test: Uptake in anesthetized cynomolgus monkey midbrain after 15.5 mins; type: ADME, organism-based; details: in vivo; how it was run: as §1
Cynomolgus monkey [25] = test: Uptake in anesthetized cynomolgus monkey cerebellum after 125.0 mins; type: ADME, organism-based, Macaca mulatta; details: rhesus monkey, in vivo; how it was run: as §4
Cynomolgus monkey [26] = test: Uptake in anesthetized cynomolgus monkey medulla after 115.0 mins; type: ADME, organism-based, Medulla of organ; details: in vivo; how it was run: as §1
Cynomolgus monkey [27] = test: Uptake in anesthetized cynomolgus monkey cerebellum after 35.0 mins; type: ADME, organism-based, Macaca mulatta; details: rhesus monkey, in vivo; how it was run: as §4
Cynomolgus monkey [28] = test: Ratio of uptake in pons to cerebellum of anesthetized cynomolgus monkey after 65 mins; type: ADME, organism-based; details: in vivo; how it was run: as §2
Cynomolgus monkey [29] = test: Uptake in anesthetized cynomolgus monkey frontal after 65.0 mins; type: ADME, organism-based, Frontal cortex; details: in vivo; how it was run: as §1
Cynomolgus monkey [30] = test: Uptake in anesthetized cynomolgus monkey pons after 125.0 mins; type: ADME, organism-based; details: in vivo; how it was run: as §3
Cynomolgus monkey [31] = test: Uptake in anesthetized cynomolgus monkey putamen after 9.5 mins; type: ADME, organism-based; details: in vivo; how it was run: as §3
Cynomolgus monkey [32] = test: Uptake in anesthetized cynomolgus monkey medulla after 55.0 mins; type: ADME, organism-based, Medulla of organ; details: in vivo; how it was run: as §1
Cynomolgus monkey [33] = test: Ratio of uptake in occipital to cerebellum of anesthetized cynomolgus monkey after 85 mins; type: ADME, organism-based; details: in vivo; how it was run: as §2
Cynomolgus monkey [34] = test: Uptake in anesthetized cynomolgus monkey putamen after 125.0 mins; type: ADME, organism-based; details: in vivo; how it was run: as §3
Cynomolgus monkey [35] = test: Uptake in anesthetized cynomolgus monkey caudate after 2.5 mins; type: ADME, organism-based, Caudate nucleus; details: in vivo; how it was run: as §4
Cynomolgus monkey [36] = test: Ratio of uptake in putamen to cerebellum of anesthetized cynomolgus monkey after 65 mins; type: ADME, organism-based; details: in vivo; how it was run: as §2
Cynomolgus monkey [37] = test: Uptake in anesthetized cynomolgus monkey midbrain after 0.5 mins; type: ADME, organism-based; details: in vivo; how it was run: as §1
Cynomolgus monkey [38] = test: Uptake in anesthetized cynomolgus monkey cerebellum after 1.5 mins; type: ADME, organism-based; details: in vivo, 0.025 h; how it was run: as §4
Cynomolgus monkey [39] = test: Uptake in anesthetized cynomolgus monkey frontal after 105.0 mins; type: ADME, organism-based, Frontal cortex; details: in vivo, 1.75 h; how it was run: as §1
Cynomolgus monkey [40] = test: Uptake in anesthetized cynomolgus monkey pons after 1.5 mins; type: ADME, organism-based, Macaca mulatta; details: rhesus monkey, in vivo, 0.025 h; how it was run: as §1
Cynomolgus monkey [41] = test: Uptake in anesthetized cynomolgus monkey midbrain after 55.0 mins; type: ADME, organism-based; details: in vivo; how it was run: as §1
Cynomolgus monkey [42] = test: Ratio of uptake in caudate to cerebellum of anesthetized cynomolgus monkey after 85 mins; type: ADME, organism-based; details: in vivo; how it was run: as §2
Cynomolgus monkey [43] = test: Ratio of uptake in medulla to cerebellum of anesthetized cynomolgus monkey after 65 mins; type: ADME, organism-based; details: in vivo; how it was run: as §2
Cynomolgus monkey [44] = test: Uptake in anesthetized cynomolgus monkey putamen after 27.5 mins; type: ADME, organism-based; details: in vivo; how it was run: as §3
Cynomolgus monkey [45] = test: Uptake in anesthetized cynomolgus monkey frontal after 22.5 mins; type: ADME, organism-based, Frontal cortex; details: in vivo, 0.375 h; how it was run: as §1
Cynomolgus monkey [46] = test: Uptake in anesthetized cynomolgus monkey frontal after 75.0 mins; type: ADME, organism-based, Frontal cortex; details: in vivo, 1.25 h; how it was run: as §1
Cynomolgus monkey [47] = test: Uptake in anesthetized cynomolgus monkey putamen after 75.0 mins; type: ADME, organism-based; details: in vivo, 1.25 h; how it was run: as §3
Cynomolgus monkey [48] = test: Ratio of uptake in midbrain to cerebellum of anesthetized cynomolgus monkey after 65 mins; type: ADME, organism-based; details: in vivo; how it was run: as §2
Cynomolgus monkey [49] = test: Uptake in anesthetized cynomolgus monkey frontal after 45.0 mins; type: ADME, organism-based, Frontal cortex; details: in vivo, 0.75 h; how it was run: as §1
Cynomolgus monkey [50] = test: Uptake in anesthetized cynomolgus monkey medulla after 0.5 mins; type: ADME, organism-based, Medulla of organ; details: in vivo; how it was run: as §1
Cynomolgus monkey [51] = test: Uptake in anesthetized cynomolgus monkey pons after 85.0 mins; type: ADME, organism-based; details: in vivo; how it was run: as §3
Cynomolgus monkey [52] = test: Uptake in anesthetized cynomolgus monkey thalamus after 135.0 mins; type: ADME, organism-based; details: in vivo, 2.25 h; how it was run: as §3
Cynomolgus monkey [53] = test: Uptake in anesthetized cynomolgus monkey medulla after 4.5 mins; type: ADME, organism-based, Medulla of organ; details: in vivo, 0.075 h; how it was run: as §1
Cynomolgus monkey [54] = test: Uptake in anesthetized cynomolgus monkey medulla after 75.0 mins; type: ADME, organism-based, Medulla of organ; details: in vivo, 1.25 h; how it was run: as §1
Cynomolgus monkey [55] = test: Uptake in anesthetized cynomolgus monkey pons after 55.0 mins; type: ADME, organism-based; details: in vivo; how it was run: as §3
Cynomolgus monkey [56] = test: Uptake in anesthetized cynomolgus monkey caudate after 9.5 mins; type: ADME, organism-based, Caudate nucleus; details: in vivo; how it was run: as §4

Work on `[11CH3]OC(=O)[C@@H]1C2CCC(C[C@@H]1c1cccc(/C=C/Br)c1)N2` (stereo partly specified) yielded a Drug uptake (Cynomolgus monkey [1]) of 4.08, a Ratio (Cynomolgus monkey [2]) of 1.3 and a Drug uptake (Cynomolgus monkey [3]) of 7.72. The Drug uptake (Cynomolgus monkey [4]) was 3.43, the Drug uptake (Cynomolgus monkey [5]) was 5.21 and the Drug uptake (Cynomolgus monkey [6]) was 7.4. The Drug uptake (Cynomolgus monkey [7]) was 7.1, the Drug uptake (Cynomolgus monkey [8]) was 0.01 and the Drug uptake (Cynomolgus monkey [9]) was 7.08. It also gave a Drug uptake (Cynomolgus monkey [10]) of 6.81, a Drug uptake (Cynomolgus monkey [11]) of 6.55 and a Ratio (Cynomolgus monkey [12]) of 1.6. It also gave a Drug uptake (Cynomolgus monkey [13]) of 1.01, a Drug uptake (Cynomolgus monkey [14]) of 4.44 and a Drug uptake (Cynomolgus monkey [15]) of 6.39. For the same compound, the Drug uptake (Cynomolgus monkey [16]) was 6.51, the Drug uptake (Cynomolgus monkey [17]) was 7 and the Drug uptake (Cynomolgus monkey [18]) was 0.3. It also gave a Drug uptake (Cynomolgus monkey [19]) of 7.4, a Drug uptake (Cynomolgus monkey [20]) of 6.09 and a Drug uptake (Cynomolgus monkey [21]) of 5.66. For the same compound, the Drug uptake (Cynomolgus monkey [22]) was 1.07, the Drug uptake (Cynomolgus monkey [23]) was 7.89 and the Drug uptake (Cynomolgus monkey [24]) was 6.32. For the same compound, the Drug uptake (Cynomolgus monkey [25]) was 3.74, the Drug uptake (Cynomolgus monkey [26]) was 6.59 and the Drug uptake (Cynomolgus monkey [27]) was 5.92. The Ratio (Cynomolgus monkey [28]) was 1.5, the Drug uptake (Cynomolgus monkey [29]) was 3.8 and the Drug uptake (Cynomolgus monkey [30]) was 6.47. The Drug uptake (Cynomolgus monkey [31]) was 5.41, the Drug uptake (Cynomolgus monkey [32]) was 7.31 and the Ratio (Cynomolgus monkey [33]) was 0.9. For the same compound, the Drug uptake (Cynomolgus monkey [34]) was 6.69, the Drug uptake (Cynomolgus monkey [35]) was 0.73 and the Ratio (Cynomolgus monkey [36]) was 1.5. It also gave a Drug uptake (Cynomolgus monkey [37]) of 0.01, a Drug uptake (Cynomolgus monkey [38]) of 0.35 and a Drug uptake (Cynomolgus monkey [39]) of 3.7. The Drug uptake (Cynomolgus monkey [40]) was 0.34, the Drug uptake (Cynomolgus monkey [41]) was 7.74 and the Ratio (Cynomolgus monkey [42]) was 1.5. For the same compound, the Ratio (Cynomolgus monkey [43]) was 1.4, the Drug uptake (Cynomolgus monkey [44]) was 6.85 and the Drug uptake (Cynomolgus monkey [45]) was 3.47. The Drug uptake (Cynomolgus monkey [46]) was 3.78, the Drug uptake (Cynomolgus monkey [47]) was 7.45 and the Ratio (Cynomolgus monkey [48]) was 1.6. For the same compound, the Drug uptake (Cynomolgus monkey [49]) was 3.76, the Drug uptake (Cynomolgus monkey [50]) was 0.02 and the Drug uptake (Cynomolgus monkey [51]) was 7.24. It also gave a Drug uptake (Cynomolgus monkey [52]) of 5.83, a Drug uptake (Cynomolgus monkey [53]) of 3.57 and a Drug uptake (Cynomolgus monkey [54]) of 7.18. The Drug uptake (Cynomolgus monkey [55]) was 7.56 and the Drug uptake (Cynomolgus monkey [56]) was 4.35.
